Here are results for ten compounds from ChEMBL document CHEMBL4699419, “Antileishmanial assessment of isoxazole derivatives against L. donovani” (RSC Med Chem, 2020).

A word on the IC50: it is the concentration needed to halve the response being measured. The term CC50 denotes the concentration giving 50% cytotoxicity. What is called inhibition in vivo is the percentage by which the read-out fell short of the control.

Calls of active or inactive are those of the source. The rule behind the calls is not given here.

The first data set has as its system Leishmania donovani. Briefly: Antileishmanial activity against late log phase promastigote stage of Leishmania donovani MHOM/IN/80/Dd8 harboring luciferase reporter gene incubated for 72 hrs by Steady-Glo luminescence assay. Type of data set: functional, organism-based. To be noted: Leishmania donovani, MHOM/IN/80/Dd8, 72 h; read-out: IC50. The essentials:
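Luciferase-transfected promastigotes kept at 25 ± 1 °C in medium 199 + 10% heat-inactivated FCS + G418 (20 μg ml–1). Late-log cells (5 × 10^5 per well) grown 72 h with graded compound concentrations from DMSO, DMSO dilution controls. Aliquot mixed 1:1 with Steady-Glo, luminescence (RLU) read; % inhibition vs control. IC50 by Probit regression, three independent experiments.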
(In general: A reporter such as luciferase makes a cellular process visible.)
For the compound `COC(=O)c1c(NCCNc2ccnc3cc(Cl)ccc23)noc1-c1ccc([N+](=O)[O-])cc1`, the IC50 was determined as 1.87 µM.
For `COC(=O)c1c(NCCCCNc2ccnc3cc(Cl)ccc23)noc1-c1ccccc1[N+](=O)[O-]`, the IC50 stood at 1.95 µM.
Take `COC(=O)c1c(NCCCNc2ccnc3cc(Cl)ccc23)noc1-c1ccc(Cl)cc1Cl`: the IC50 was determined as 3.82 µM.
For the compound `COC(=O)c1c([N+](=O)[O-])noc1-c1ccc(Cl)cc1Cl`, the IC50 was found to be 1.82 µM.
For `COC(=O)c1c([N+](=O)[O-])noc1-c1cc2c(cc1[N+](=O)[O-])OCO2`, the IC50 is 0.67 µM.
Still for that read-out and setting: the result for `COC(=O)c1c(NCc2ccc(Cl)cc2)noc1-c1cc2c(cc1[N+](=O)[O-])OCO2` reads 15.5 µM.
For the compound `O=C(NCc1cccc(Br)c1)c1c([N+](=O)[O-])noc1-c1ccc(Cl)cc1Cl`, the IC50 stood at 3.05 µM.
As to `COC(=O)c1c(NCCNc2ccnc3cc(Cl)ccc23)noc1-c1ccccc1[N+](=O)[O-]`, the IC50 was 3.45 µM.
With `COc1ccc(CNC(=O)c2c([N+](=O)[O-])noc2-c2ccc(Cl)cc2Cl)cc1`, the IC50 came to 3.42 µM.
`O=C(NCc1cccc(Cl)c1Cl)c1c([N+](=O)[O-])noc1-c1ccc(Cl)cc1Cl`: the IC50 stood at 3.49 µM.

For the next data set, the system named is Leishmania donovani. Kind of data set: Antileishmanial activity against Leishmania donovani MHOM/IN/80/Dd8 promastigotes harboring luciferase reporter gene infected in mouse J774 cells assessed as inhibition of amastigote growth incubated for 72 hrs by Steady-Glo luminescence assay. To be noted: Leishmania donovani, MHOM/IN/80/Dd8, J774, 72 h; read-out: IC50. It counts as functional, organism-based. The essentials: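 J774A.1 mouse macrophages (2 × 10^5 per well, RPMI-1640 + 10% FCS, 37 °C CO2) infected after 24 h with stationary-phase luciferase-transgenic promastigotes at 1:10 macrophage:parasite; compounds in complete medium for 72 h at 37 °C. Medium swapped for PBS, Steady-Glo added, luminescence read; % inhibition vs untreated control RLU. IC50 by Probit log dose/response regression, three independent experiments.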
Consider `COC(=O)c1c(NCCNc2ccnc3cc(Cl)ccc23)noc1-c1ccc([N+](=O)[O-])cc1`, for which the IC50 was found to be 0.91 µM.
On to `COC(=O)c1c(NCCCCNc2ccnc3cc(Cl)ccc23)noc1-c1ccccc1[N+](=O)[O-]`, for which the IC50 came out at 8.63 µM.
In the case of `COC(=O)c1c(NCCCNc2ccnc3cc(Cl)ccc23)noc1-c1ccc(Cl)cc1Cl`, the IC50 is 3.21 µM.
On the same count and under the same terms, under `COC(=O)c1c([N+](=O)[O-])noc1-c1ccc(Cl)cc1Cl` stands 4.38 µM; under `COC(=O)c1c([N+](=O)[O-])noc1-c1cc2c(cc1[N+](=O)[O-])OCO2`, 17.4 µM; under `COC(=O)c1c(NCc2ccc(Cl)cc2)noc1-c1cc2c(cc1[N+](=O)[O-])OCO2`, 4.59 µM.
Same read-out and setting: under `O=C(NCc1cccc(Br)c1)c1c([N+](=O)[O-])noc1-c1ccc(Cl)cc1Cl` stands 7.74 µM; under `COC(=O)c1c(NCCNc2ccnc3cc(Cl)ccc23)noc1-c1ccccc1[N+](=O)[O-]`, 18.7 µM; under `COc1ccc(CNC(=O)c2c([N+](=O)[O-])noc2-c2ccc(Cl)cc2Cl)cc1`, 2.03 µM.
For `O=C(NCc1cccc(Cl)c1Cl)c1c([N+](=O)[O-])noc1-c1ccc(Cl)cc1Cl`, the IC50 amounted to 1.41 µM.

System in another data set: not listed separately
Kind of data set: Cytotoxicity against mouse J774A1 cells assessed as reduction in cell viability incubated for 48 hrs by MTT assay. Type of data set: cell-based, J774.A1.
Conditions: not given
In outline: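 J774A.1 macrophages, 0.2 × 10^6 per well, incubated overnight at 37 °C in 5% CO2, then exposed to compounds in DMSO for 48 h, with DMSO dilutions as controls. Viability read by MTT formazan at 600 nm. CC50 = 50% viability reduction versus medium-only cells, from probit regression; three independent experiments.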
Background: Formazan colour is commonly taken as a measure of viable cells.
Regarding `COC(=O)c1c(NCCNc2ccnc3cc(Cl)ccc23)noc1-c1ccc([N+](=O)[O-])cc1`, the CC50 at 48 h was 3.79 µM.
Consider `COC(=O)c1c(NCCCCNc2ccnc3cc(Cl)ccc23)noc1-c1ccccc1[N+](=O)[O-]`, for which the CC50 at 48 h was 77.7 µM.
Take `COC(=O)c1c(NCCCNc2ccnc3cc(Cl)ccc23)noc1-c1ccc(Cl)cc1Cl`: the CC50 at 48 h came out at 31.1 µM.
Turning to `COC(=O)c1c([N+](=O)[O-])noc1-c1ccc(Cl)cc1Cl`, the CC50 at 48 h is 19.7 µM.
For `COC(=O)c1c([N+](=O)[O-])noc1-c1cc2c(cc1[N+](=O)[O-])OCO2`, the 50% cytotoxic concentration (CC50) at 48 h stood at 113 µM.
In the case of `COC(=O)c1c(NCc2ccc(Cl)cc2)noc1-c1cc2c(cc1[N+](=O)[O-])OCO2`, the CC50 at 48 h was 33 µM.
Take `O=C(NCc1cccc(Br)c1)c1c([N+](=O)[O-])noc1-c1ccc(Cl)cc1Cl`: the CC50 at 48 h came out at 71.2 µM.
Same read-out and setting: under `COC(=O)c1c(NCCNc2ccnc3cc(Cl)ccc23)noc1-c1ccccc1[N+](=O)[O-]` stands 73.6 µM; under `COc1ccc(CNC(=O)c2c([N+](=O)[O-])noc2-c2ccc(Cl)cc2Cl)cc1`, 80.5 µM.
On to `O=C(NCc1cccc(Cl)c1Cl)c1c([N+](=O)[O-])noc1-c1ccc(Cl)cc1Cl`, for which the CC50 at 48 h worked out at 81.8 µM.

System in another data set: not listed separately
Briefly: Selectivity index, ratio of CC50 for mouse J774.A1 cells to IC50 for amastigote form of Leishmania donovani MHOM/IN/80/Dd8. It counts as toxicity. To be noted: read-out: Ratio CC50/IC50. The essentials:
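Macrophages infected at a 1:10 ratio with stationary promastigotes, then treated 72 h at 37 °C; luminescence read with Steady-Glo. IC50 values from probit analysis.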
Consider `COC(=O)c1c(NCCNc2ccnc3cc(Cl)ccc23)noc1-c1ccc([N+](=O)[O-])cc1`, for which the selectivity ratio was 4.16.
On the same count and under the same terms, the result for `COC(=O)c1c(NCCCCNc2ccnc3cc(Cl)ccc23)noc1-c1ccccc1[N+](=O)[O-]` reads 8.99; that for `COC(=O)c1c(NCCCNc2ccnc3cc(Cl)ccc23)noc1-c1ccc(Cl)cc1Cl`, 9.67.
Take `COC(=O)c1c([N+](=O)[O-])noc1-c1ccc(Cl)cc1Cl`: the selectivity ratio was determined as 4.49.
Consider `COC(=O)c1c([N+](=O)[O-])noc1-c1cc2c(cc1[N+](=O)[O-])OCO2`, for which the selectivity ratio amounted to 6.51.
In the case of `COC(=O)c1c(NCc2ccc(Cl)cc2)noc1-c1cc2c(cc1[N+](=O)[O-])OCO2`, the selectivity ratio came out at 7.
`O=C(NCc1cccc(Br)c1)c1c([N+](=O)[O-])noc1-c1ccc(Cl)cc1Cl`: the selectivity ratio was determined as 9.19.
Take `COC(=O)c1c(NCCNc2ccnc3cc(Cl)ccc23)noc1-c1ccccc1[N+](=O)[O-]`: the selectivity ratio amounted to 3.94.
As to `COc1ccc(CNC(=O)c2c([N+](=O)[O-])noc2-c2ccc(Cl)cc2Cl)cc1`, the selectivity ratio turned out to be 39.6.
Same read-out and setting: the result for `O=C(NCc1cccc(Cl)c1Cl)c1c([N+](=O)[O-])noc1-c1ccc(Cl)cc1Cl` reads 58.

The test system of a further data set is Leishmania donovani. Briefly: Antileishmanial activity against Leishmania donovani amastigotes infected in golden hamster assessed as reduction in parasite burden in spleen at 50 mg/kg, ip initiated after 2 days of pre-treatment biopsy administered for 5 days and measured on day 7 by giemsa staining based assay relative to control. Type of data set: functional. To be noted: 168 h, time 7 day. The essentials: (§1)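 Male inbred golden hamsters, 40–45 g, infected with L. donovani. Animals with +1 infection on pre-treatment spleen biopsy randomized, five per group. Intraperitoneal dosing in a vehicle of 10% Tween-80/ethanol (70:30) in ddH2O, 10% final, began 2 days after biopsy and ran 5 consecutive days; vehicle-only controls. Giemsa-stained spleen biopsies taken on day 7 or 28; percentage inhibition computed from initial, treated and untreated-control amastigote counts.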
Regarding `COC(=O)c1c(NCCCNc2ccnc3cc(Cl)ccc23)noc1-c1ccc(Cl)cc1Cl`, the inhibition in vivo at 50 mg/kg came out at 62%.
Turning to `COC(=O)c1c([N+](=O)[O-])noc1-c1ccc(Cl)cc1Cl`, the inhibition in vivo at 50 mg/kg is 39.5%.
Turning to `COC(=O)c1c([N+](=O)[O-])noc1-c1cc2c(cc1[N+](=O)[O-])OCO2`, the inhibition in vivo at 50 mg/kg is 36%.
As to `COC(=O)c1c(NCc2ccc(Cl)cc2)noc1-c1cc2c(cc1[N+](=O)[O-])OCO2`, the inhibition in vivo at 50 mg/kg is 13.5%.

Staying with this data set, now noted: time 7.0 day.
Turning to `COC(=O)c1c(NCCNc2ccnc3cc(Cl)ccc23)noc1-c1ccc([N+](=O)[O-])cc1`, the inhibition result was “inactive”.
For `COC(=O)c1c(NCCCCNc2ccnc3cc(Cl)ccc23)noc1-c1ccccc1[N+](=O)[O-]`, the inhibition entry is “inactive”.

A further data set concerns Leishmania donovani. Briefly: Antileishmanial activity against Leishmania donovani amastigotes infected in golden hamster assessed as reduction in parasite burden in spleen at 100 mg/kg, po initiated after 2 days of pre-treatment biopsy administered for 5 days and measured on day 7 by giemsa staining based assay relative to control. It counts as functional. To be noted: 168 h, time 7 day. In outline:
(§2)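 Male inbred golden hamsters, 40–45 g, infected with L. donovani. Animals with +1 infection on pre-treatment spleen biopsy (5–15 amastigotes/100 spleen cell nuclei) randomized, five per group. Oral dosing in 5% carboxymethyl cellulose vehicle began 2 days after biopsy and ran 5 consecutive days; vehicle-only infected controls. Giemsa-stained spleen biopsies taken on day 7 or 28 after the last dose; PI = 100 – [ANAT × 100/(INAT × TIUC)].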
`COC(=O)c1c([N+](=O)[O-])noc1-c1cc2c(cc1[N+](=O)[O-])OCO2`: the inhibition in vivo at 100 mg/kg was found to be 48.4%.

Another data set has as its system Leishmania donovani. Briefly: Antileishmanial activity against Leishmania donovani amastigotes infected in golden hamster assessed as reduction in parasite burden in spleen at 50 mg/kg, ip initiated after 2 days of pre-treatment biopsy administered for 5 days and measured on day 28 by giemsa staining based assay relative to control. To be noted: 672 h, time 28 day. Type of data set: functional. The essentials: as §1
Regarding `COC(=O)c1c(NCCCNc2ccnc3cc(Cl)ccc23)noc1-c1ccc(Cl)cc1Cl`, the inhibition in vivo at 50 mg/kg was determined as 9.23%.
With `COC(=O)c1c([N+](=O)[O-])noc1-c1ccc(Cl)cc1Cl`, the inhibition in vivo at 50 mg/kg turned out to be 29%.
Consider `COC(=O)c1c([N+](=O)[O-])noc1-c1cc2c(cc1[N+](=O)[O-])OCO2`, for which the inhibition in vivo at 50 mg/kg turned out to be 71.2%.
Consider `COC(=O)c1c(NCc2ccc(Cl)cc2)noc1-c1cc2c(cc1[N+](=O)[O-])OCO2`, for which the inhibition in vivo at 50 mg/kg was found to be 2.08%.

Still in this data set, the particulars now being: time 28.0 day.
Turning to `COC(=O)c1c(NCCNc2ccnc3cc(Cl)ccc23)noc1-c1ccc([N+](=O)[O-])cc1`, the inhibition entry was “inactive”.
On to `COC(=O)c1c(NCCCCNc2ccnc3cc(Cl)ccc23)noc1-c1ccccc1[N+](=O)[O-]`, for which the inhibition result is “inactive”.

For the next data set, the system named is Leishmania donovani. Kind of data set: Antileishmanial activity against Leishmania donovani amastigotes infected in golden hamster assessed as reduction in parasite burden in spleen at 100 mg/kg, po initiated after 2 days of pre-treatment biopsy administered for 5 days and measured on day 28 by giemsa staining based assay relative to control. Type of data set: functional. As to conditions: 672 h, time 28 day. The essentials: as §2
For `COC(=O)c1c([N+](=O)[O-])noc1-c1cc2c(cc1[N+](=O)[O-])OCO2`, the inhibition in vivo at 100 mg/kg worked out at 66%.
